How the values were obtained:
Coxsackievirus B3 = test: Antiviral activity against Coxsackievirus B3 assessed as reduction of virus-induced cytopathogenicity after 3 days by MTS assay; format: functional, organism-based; details: Enterovirus B, 72 h
Procedure, shortened: (§1)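 MTS-based CPE reduction assay. Confluent cell monolayers were infected with 100 CCID50 of virus and left 2 h at 37 °C for adsorption, then the inoculum was removed and serial compound dilutions were added. MTS/PMS was added for 2 h and OD was read at 498 nm. EC50 was derived from %CPE relative to uninfected and infected untreated controls.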

enterovirus D68 = test: Antiviral activity against Enterovirus 68 in human MRC5 cells; format: functional; procedure, shortened: as §1
Coxsackievirus B6 = test: Antiviral activity against Coxsackievirus B6 in african green monkey Vero cells; format: functional; procedure, shortened: as §1
Coxsackievirus B4 = test: Antiviral activity against Coxsackievirus B4 in african green monkey Vero cells; format: functional; procedure, shortened: as §1
Coxsackievirus B1 = test: Antiviral activity against Coxsackievirus B1 in african green monkey Vero cells; format: functional; procedure, shortened: as §1
Coxsackievirus A24 = test: Antiviral activity against Coxsackievirus A24 in human MRC5 cells; format: functional
Procedure, shortened: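 MTS-based CPE-reduction assay. Confluent monolayers were infected with 100 CCID50 of virus and adsorbed for 2 h at 37 °C; virus was then removed and serial compound dilutions added. Cultures were incubated 3 days at 37 °C until complete CPE in the untreated virus control. After MTS/PMS for 2 h, OD was read at 498 nm, %CPE calculated against uninfected and infected-untreated controls, and EC50 derived.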

Coxsackievirus B2 = test: Antiviral activity against Coxsackievirus B2 in african green monkey Vero cells; format: functional; procedure, shortened: as §1
Echovirus E11 = test: Antiviral activity against Echovirus 11 in human MRC5 cells; format: functional; procedure, shortened: as §1
Echovirus E9 = test: Antiviral activity against Echovirus 9 in human MRC5 cells; format: functional; procedure, shortened: as §1
Coxsackievirus B5 = test: Antiviral activity against Coxsackievirus B5 in african green monkey Vero cells; format: functional; procedure, shortened: as §1

Work on N#Cc1cc([N+](=O)[O-])ccc1Oc1cccc(NC(N)=O)c1 yielded an IC50 (Coxsackievirus B3) greater than 335 µM.
In the case of COc1ccccc1Oc1ccc([N+](=O)[O-])cc1C#N, the IC50 (Coxsackievirus B3) is reported as 54 µM.
N#Cc1cc([N+](=O)[O-])ccc1Oc1ccc(I)cc1 showed an IC50 (Coxsackievirus B3) of 5.7 µM.
N#Cc1cc([N+](=O)[O-])ccc1Oc1ccc(Cl)cc1Br gave an IC50 (Coxsackievirus B3) of 3.7 µM.
Cc1ccc(Oc2ccc([N+](=O)[O-])cc2C#N)cc1 was tested, and the IC50 (Coxsackievirus B3) was 6.2 µM.
Compound N#Cc1cc([N+](=O)[O-])ccc1Oc1cccc([N+](=O)[O-])c1 has an IC50 (Coxsackievirus B3) of 38 µM.
CN(C)c1cccc(Oc2ccc([N+](=O)[O-])cc2C#N)c1 showed an IC50 (Coxsackievirus B3) of 31 µM.
Work on N#Cc1cc([N+](=O)[O-])ccc1Oc1cc(Cl)cc(Cl)c1 yielded an IC50 (Coxsackievirus B3) greater than 81 µM.
N#Cc1cc([N+](=O)[O-])ccc1Oc1ccc(C(=O)O)cc1 gave an IC50 (Coxsackievirus B3) greater than 352 µM.
Cc1cccc(Oc2ccc([N+](=O)[O-])cc2C#N)c1 was tested, and the Activity (enterovirus D68) was 76 µM, the Activity (Coxsackievirus B6) was 22 µM and the Activity (Coxsackievirus B4) was 22 µM. The Activity (Coxsackievirus B1) was 8.9 µM, the Activity (Coxsackievirus A24) was 19 µM and the IC50 (Coxsackievirus B3) was 6.4 µM. For the same compound, the Activity (Coxsackievirus B2) was 11 µM, the Activity (Echovirus E11) was greater than 393 µM and the Activity (Echovirus E9) was greater than 393 µM. The Activity (Coxsackievirus B5) was 13 µM.
N#Cc1cc([N+](=O)[O-])ccc1Oc1ccc(Cl)c(Cl)c1Cl gave an IC50 (Coxsackievirus B3) greater than 146 µM.
With N#Cc1cc([N+](=O)[O-])ccc1Oc1ccc(Cl)cc1 the Activity (enterovirus D68) was greater than 364 µM, the IC50 (Coxsackievirus B3) was 5 µM and the Activity (Echovirus E11) was greater than 364 µM. The Activity (Echovirus E9) was greater than 364 µM.
In the case of COc1cccc(Oc2ccc([N+](=O)[O-])cc2C#N)c1, the IC50 (Coxsackievirus B3) is reported as 12 µM.
In the case of N#Cc1cc([N+](=O)[O-])ccc1Oc1ccccc1, the Activity (enterovirus D68) is reported as greater than 416 µM, the Activity (Coxsackievirus B6) is reported as 19 µM and the Activity (Coxsackievirus B4) is reported as 26 µM. It also gave an Activity (Coxsackievirus B1) of 6.9 µM, an Activity (Coxsackievirus A24) greater than 240 µM and an IC50 (Coxsackievirus B3) of 8.7 µM. It also gave an Activity (Coxsackievirus B2) of 17 µM, an Activity (Echovirus E11) greater than 416 µM and an Activity (Echovirus E9) greater than 416 µM. For the same compound, the Activity (Coxsackievirus B5) was 10 µM.
N#Cc1cc([N+](=O)[O-])ccc1Oc1ccc(N)c([N+](=O)[O-])c1 was tested, and the IC50 (Coxsackievirus B3) was 10 µM.
For N#Cc1cc([N+](=O)[O-])ccc1Oc1ccc(Cl)cc1N, the IC50 (Coxsackievirus B3) was greater than 53 µM.
With Cc1cc(Cl)ccc1Oc1ccc([N+](=O)[O-])cc1C#N the IC50 (Coxsackievirus B3) was 11 µM.
Work on N#Cc1cc([N+](=O)[O-])ccc1Oc1cccc(C(=O)O)c1 yielded an IC50 (Coxsackievirus B3) greater than 352 µM.
Compound N#Cc1cc([N+](=O)[O-])ccc1Oc1ccc(Br)cc1 has an IC50 (Coxsackievirus B3) of 5.7 µM.
For N#Cc1cc([N+](=O)[O-])ccc1Oc1ccc(C(N)=O)cc1, the IC50 (Coxsackievirus B3) was greater than 353 µM.
Work on CCc1cc(Oc2ccc([N+](=O)[O-])cc2C#N)ccc1Cl yielded an IC50 (Coxsackievirus B3) greater than 330 µM.
Work on COc1ccc(Oc2ccc([N+](=O)[O-])cc2C#N)cc1 yielded an IC50 (Coxsackievirus B3) of 46 µM.
N#Cc1cc([N+](=O)[O-])ccc1Oc1cccc(NC(N)=S)c1 gave an IC50 (Coxsackievirus B3) of 234 µM.
In the case of N#Cc1cc([N+](=O)[O-])ccc1Oc1ccccc1Cl, the Activity (enterovirus D68) is reported as 22 µM, the Activity (Coxsackievirus B6) is reported as 8.1 µM and the Activity (Coxsackievirus B4) is reported as 14 µM. The Activity (Coxsackievirus B1) was 5.6 µM, the Activity (Coxsackievirus A24) was 23 µM and the IC50 (Coxsackievirus B3) was 6.9 µM. For the same compound, the Activity (Coxsackievirus B2) was 6.2 µM, the Activity (Echovirus E11) was 35 µM and the Activity (Echovirus E9) was 35 µM. For the same compound, the Activity (Coxsackievirus B5) was 3.1 µM.
In the case of CC(=O)Nc1ccc(Oc2ccc([N+](=O)[O-])cc2C#N)cc1, the IC50 (Coxsackievirus B3) is reported as greater than 336 µM.
With N#Cc1cc([N+](=O)[O-])ccc1Oc1cccc(I)c1 the IC50 (Coxsackievirus B3) was 5.7 µM.
With CC(=O)c1cccc(Oc2ccc([N+](=O)[O-])cc2C#N)c1 the IC50 (Coxsackievirus B3) was 57 µM.
N#Cc1cc([N+](=O)[O-])ccc1Oc1cccc(N)c1 gave an IC50 (Coxsackievirus B3) of 241 µM.
In the case of N#Cc1cc([N+](=O)[O-])ccc1Oc1ccc(Cl)c(Cl)c1, the Activity (enterovirus D68) is reported as 12 µM, the Activity (Coxsackievirus B6) is reported as 12 µM and the Activity (Coxsackievirus B4) is reported as 17 µM. For the same compound, the Activity (Coxsackievirus B1) was 15 µM, the Activity (Coxsackievirus A24) was 1.8 µM and the IC50 (Coxsackievirus B3) was 6.5 µM. The Activity (Coxsackievirus B2) was 15 µM, the Activity (Echovirus E11) was 6.7 µM and the Activity (Echovirus E9) was greater than 324 µM. The Activity (Coxsackievirus B5) was 18 µM.
Compound N#Cc1ccccc1Oc1ccc([N+](=O)[O-])cc1C#N has an IC50 (Coxsackievirus B3) of 11 µM.
Compound N#Cc1cc([N+](=O)[O-])ccc1Oc1cccc(Cl)c1Cl has an Activity (enterovirus D68) greater than 323 µM, an Activity (Coxsackievirus B6) of 10 µM and an Activity (Coxsackievirus B4) of 17 µM. For the same compound, the Activity (Coxsackievirus B1) was 3.3 µM, the Activity (Coxsackievirus A24) was greater than 309 µM and the IC50 (Coxsackievirus B3) was 4.9 µM. For the same compound, the Activity (Coxsackievirus B2) was 8.6 µM, the Activity (Echovirus E11) was greater than 323 µM and the Activity (Echovirus E9) was greater than 323 µM. It also gave an Activity (Coxsackievirus B5) of 4.8 µM.
For N#Cc1cc([N+](=O)[O-])ccc1Oc1ccc(N)cc1, the IC50 (Coxsackievirus B3) was 106 µM.
N#Cc1cc([N+](=O)[O-])ccc1Oc1c(Cl)cc(Cl)cc1Cl gave an IC50 (Coxsackievirus B3) of 72 µM.
With N#Cc1cc([N+](=O)[O-])ccc1Oc1cccc(Br)c1 the IC50 (Coxsackievirus B3) was 5 µM.
N#Cc1cc([N+](=O)[O-])ccc1Oc1ccc(CO)cc1 was tested, and the IC50 (Coxsackievirus B3) was 121 µM.
With CS(=O)(=O)c1ccc(Oc2ccc([N+](=O)[O-])cc2C#N)cc1 the IC50 (Coxsackievirus B3) was 174 µM.
With N#Cc1ccc(Oc2ccc([N+](=O)[O-])cc2C#N)cc1 the IC50 (Coxsackievirus B3) was 4.1 µM.
For C[S+]([O-])c1ccc(Oc2ccc([N+](=O)[O-])cc2C#N)cc1 (stereo not given), the IC50 (Coxsackievirus B3) was 205 µM.
Cc1ccccc1Oc1ccc([N+](=O)[O-])cc1C#N was tested, and the IC50 (Coxsackievirus B3) was 57 µM.
Cc1cc(C)cc(Oc2ccc([N+](=O)[O-])cc2C#N)c1 showed an IC50 (Coxsackievirus B3) greater than 324 µM.
Work on CC(C)c1cccc(Oc2ccc([N+](=O)[O-])cc2C#N)c1 yielded an IC50 (Coxsackievirus B3) of 40 µM.
In the case of N#Cc1cc([N+](=O)[O-])ccc1Oc1ccc(Br)cc1Br, the IC50 (Coxsackievirus B3) is reported as 6.2 µM.
Work on CC(C)(C)c1ccc(Oc2ccc([N+](=O)[O-])cc2C#N)cc1 yielded an IC50 (Coxsackievirus B3) greater than 338 µM.
N#Cc1cc([N+](=O)[O-])ccc1Oc1cc(Cl)c(Cl)cc1Cl was tested, and the IC50 (Coxsackievirus B3) was 59 µM.
In the case of CSc1ccc(Oc2ccc([N+](=O)[O-])cc2C#N)cc1, the IC50 (Coxsackievirus B3) is reported as 93 µM.
Compound N#Cc1cc([N+](=O)[O-])ccc1Oc1cc(Cl)ccc1Cl has an Activity (enterovirus D68) greater than 323 µM, an IC50 (Coxsackievirus B3) of 3.8 µM and an Activity (Echovirus E11) greater than 323 µM. The Activity (Echovirus E9) was greater than 323 µM.
For N#Cc1ccc(Oc2ccc([N+](=O)[O-])cc2C#N)c(Cl)c1, the IC50 (Coxsackievirus B3) was 7.3 µM.
N#Cc1cc([N+](=O)[O-])ccc1Oc1ccc(Cl)cc1Cl was tested, and the IC50 (Coxsackievirus B3) was 13 µM.
With N#Cc1cccc(Oc2ccc([N+](=O)[O-])cc2C#N)c1 the IC50 (Coxsackievirus B3) was 7.4 µM.
Compound CC(=O)Nc1cccc(Oc2ccc([N+](=O)[O-])cc2C#N)c1 has an IC50 (Coxsackievirus B3) of 121 µM.
Compound N#Cc1cc([N+](=O)[O-])ccc1Oc1ccccc1Br has an IC50 (Coxsackievirus B3) greater than 143 µM.
N#Cc1cc([N+](=O)[O-])ccc1Oc1cccc(Cl)c1 gave an IC50 (Coxsackievirus B3) of 4.9 µM.
N#Cc1cc([N+](=O)[O-])ccc1Oc1ccc([N+](=O)[O-])cc1Cl showed an IC50 (Coxsackievirus B3) of 39 µM.
For Cc1cc(Oc2ccc([N+](=O)[O-])cc2C#N)ccc1Cl, the Activity (enterovirus D68) was greater than 346 µM, the Activity (Coxsackievirus B6) was greater than 346 µM and the Activity (Coxsackievirus B4) was greater than 346 µM. It also gave an Activity (Coxsackievirus B1) of 4.8 µM, an Activity (Coxsackievirus A24) of 234 µM and an IC50 (Coxsackievirus B3) of 2 µM. It also gave an Activity (Coxsackievirus B2) of 5.2 µM, an Activity (Echovirus E11) greater than 346 µM and an Activity (Echovirus E9) greater than 346 µM. For the same compound, the Activity (Coxsackievirus B5) was 2.1 µM.
With Cc1cc(Oc2ccc([N+](=O)[O-])cc2C#N)ccc1Br the IC50 (Coxsackievirus B3) was 2.6 µM.
Work on CC(=O)c1ccc(Oc2ccc([N+](=O)[O-])cc2C#N)cc1 yielded an IC50 (Coxsackievirus B3) of 35 µM.
N#Cc1cc([N+](=O)[O-])ccc1Oc1ccc(Br)cc1Cl was tested, and the IC50 (Coxsackievirus B3) was 3.7 µM.
For Cc1ccc(Oc2ccc([N+](=O)[O-])cc2C#N)cc1C, the IC50 (Coxsackievirus B3) was 99 µM.
Compound Cc1cc(Oc2ccc([N+](=O)[O-])cc2C#N)ccc1[N+](=O)[O-] has an IC50 (Coxsackievirus B3) of 11 µM.
Compound N#Cc1cc([N+](=O)[O-])ccc1Oc1ccc([N+](=O)[O-])cc1 has an Activity (enterovirus D68) greater than 350 µM, an Activity (Coxsackievirus A24) greater than 350 µM and an IC50 (Coxsackievirus B3) of 3.3 µM. For the same compound, the Activity (Echovirus E11) was greater than 350 µM and the Activity (Echovirus E9) was greater than 350 µM.
With N#Cc1cc([N+](=O)[O-])ccc1Oc1ccc(Br)c(Cl)c1 the IC50 (Coxsackievirus B3) was 6.7 µM.
